From ChEMBL document CHEMBL1150769, “Aroyl hydrazones of 2-phenylindole-3-carbaldehydes as novel antimitotic agents” (Bioorg Med Chem, 2008)
Calls of active or inactive are those of the source. The calls are words filed in the database; no cut-off is given here.

Tests used:
MDA-MB-231 [1] = assay: Cell cycle arrest in human MDA-MB-231 cells assessed as increase in accumulation at G2/M phase after 24 hrs by flow cytometry; format: functional, cell-based
In short: (§1)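 MDA-MB 231 cells at 70–80% confluence in 75 cm2 flasks exposed 24 h (DMF vehicle, 0.1% final); trypsinized, fixed in ice-cold 70% EtOH, DNA extraction buffer, propidium iodide stain ≥30 min at room temperature; 8000–15,000 events analysed by flow cytometry for sub-G1, G1/G0, S and G2/M fractions; representative of two experiments.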

MDA-MB-231 [2] = assay: Antiproliferative activity against human MDA-MB-231 cells after 4 days by microplate assay; format: functional, cell-based; conditions: MDA-MB-231, 96 h
In short: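 MDA-MB 231 cells grown in McCoy-5a with L-glutamine, gentamycin, NaHCO3 and 5% FCS; 2–3 days growth at 37 °C, 5% CO2 before compound in fresh medium (controls 0.1% DMF); about 4 days exposure; 1% glutaric dialdehyde fixation, 0.02% crystal violet, 70% EtOH elution, OD 578 nm; mean of two experiments with 16–24 replicates.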

MDA-MB-231 [3] = assay: Cell cycle arrest in human MDA-MB-231 cells assessed as decrease in accumulation at G1/G0 phase after 24 hrs by flow cytometry; format: functional, cell-based; in short: as §1
MCF7 = assay: Antiproliferative activity against human MCF7 cells after 5 days by microplate assay; format: functional, cell-based; conditions: MCF7, 120 h
In short: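 MCF-7 cells grown in EMEM with sodium pyruvate, gentamycin, NaHCO3, phenol red and 10% FCS; seeded in 96-well plates and grown 2–3 days at 37 °C, 5% CO2, then medium with compound (DMF stock; controls 0.1% DMF) for 5 days; glutaric dialdehyde fixation, 0.02% crystal violet stain, ethanol extraction, OD 578 nm; mean of two experiments, 16–24 replicates.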

U-87 MG [4] = assay: Effect on cell morphology in human U87 MG cells assessed as disruption of microtubule network at 50 nM by confocal fluorescence microscopy; format: functional, cell-based; conditions: U-87MG ATCC
In short: (§2)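 U-87 MG cells at 75% confluence in chamber slides treated 3 h at 37 °C (EtOH vehicle); fixed in 4% paraformaldehyde, permeabilized with 1% Triton X-100; α-tubulin immunostained (Cy5 secondary), nuclei with SYTOX Green; imaged by confocal laser scanning microscopy.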

U373 MG [5] = assay: Antiproliferative activity against human U373 MG cells at 50 nM after 72 hrs; format: functional, cell-based; conditions: U-373MG ATCC
In short: (§3)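 U-373 MG glioblastoma cells in EMEM-type medium with 5% FCS under permanent exposure to 10–200 nM; plates fixed with glutaric dialdehyde at various times, stored cold, then crystal violet stained together; absorbance expressed as corrected T/C = (T − C0)/(C − C0) × 100 (%).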

U373 MG [6] = assay: Antiproliferative activity against human U373 MG cells at 200 nM after 100 hrs; format: functional, cell-based; conditions: U-373MG ATCC
In short: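 Confluent (resting) U-373 MG cultures exposed to compound, with DMSO solvent controls, for up to ~150 h; crystal violet staining of fixed cells at various times; effect expressed as cytocidal effect (%) versus time.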

HL-60 [7] = assay: Induction of apoptosis in human HL60 cells assessed as increase in caspase 3 activation at 500 nM after 24 hrs; format: functional, cell-based
In short: (§4)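 HL-60 cells (3 million at 5 × 10^5 cells/mL) treated 24 h at 37 °C, 5% CO2; hypotonic Hepes/DTT/EDTA/CHAPS lysates on ice; Ac-DMQD-AMC (1.0 μM final) cleaved 60 min at 30 °C; released AMC separated by RP-HPLC, quantified fluorometrically (ex 355 or 400, em 435 nm) against AMC standards; activity in pmol/min/mg; means of three experiments ± SD.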

HL-60 [8] = assay: Antiproliferative activity against human HL60 cells after 48 hrs by MTT assay; format: functional, cell-based; conditions: HL-60, 48 h
In short: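 HL-60 human leukemia cells kept in log growth in RPMI 1640 with 10% FCS, penicillin G and streptomycin; treated for 48 h; growth read by MTT assay; IC50 = 50% and IC90 = 90% inhibition of cell growth; values given ± SD.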

U373 MG [9] = assay: Antiproliferative activity against human U373 MG cells after 72 hrs; format: functional, cell-based; conditions: U-373MG ATCC
In short: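 Human U-373 MG glioblastoma cells grown in EMEM with sodium pyruvate, gentamycin, NaHCO3, phenol red and 5% FCS. Exposure was continuous at 10, 50, 100 and 200 nM, with DMF in the controls. Plates were fixed with glutaric dialdehyde at intervals and stained together with crystal violet. Absorbance read at 578 nm; corrected T/C% = (T − C0)/(C − C0) × 100.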

HL-60 [10] = assay: Induction of apoptosis in human HL60 cells assessed as caspase 3 activation at 100 nM after 24 hrs; format: functional, cell-based; in short: as §4
U373 MG [11] = assay: Antiproliferative activity against human U373 MG cells at 10 nM; format: functional, cell-based; conditions: U-373MG ATCC; in short: as §3
HL-60 [12] = assay: Induction of apoptosis in human HL60 cells assessed as increase in caspase 3 activation at 2.0 uM after 24 hrs; format: functional
U-87 MG [13] = assay: Effect on cell morphology in human U87 MG cells assessed as disruption of microtubule network at 10 nM by confocal fluorescence microscopy; format: functional, cell-based; conditions: U-87MG ATCC; in short: as §2
[14] = Inhibition of tubulin polymerization at 5 uM by microplate assay
In short: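 Tubulin suspended in cold G-PEM buffer with 5% glycerol and depolymerised at 0 °C. It was added to compound that had been diluted 1:10 from DMSO stock into G-PEM in wells prewarmed to 37 °C. Turbidity was read at 355 nm every minute for 28–30 min at 37 °C. Solvent controls held 1% DMSO; colchicine (5 µM) and paclitaxel (2 µM) were run as references.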

[15] = Inhibition of tubulin polymerization at 5 uM by microplate assay
HL-60 [16] = assay: Induction of apoptosis in human HL60 cells assessed as increase in caspase 3 activation at 1 uM after 24 hrs; format: functional, cell-based
HL-60 [17] = assay: Induction of apoptosis in human HL60 cells assessed as increase in caspase 9 activation at 1 uM after 24 hrs; format: functional, cell-based

SMILES | IC50 (MDA-MB-231 [2]) [nM] | IC50 (MCF7) [nM] | other results
CCCCc1ccc2[nH]c(-c3ccc(OC)cc3)c(/C=N/NC(=O)c3ccccc3)c2c1 | 32 | 130 | Activity (MDA-MB-231 [1]): Active; Activity (MDA-MB-231 [3]): Active
CCCCc1ccc2[nH]c(-c3ccc(CC)cc3)c(/C=N/NC(=O)c3ccncc3)c2c1 | 80 | 150 | 
CCCCc1ccc2[nH]c(-c3ccc(C(F)(F)F)cc3)c(/C=N/NC(=O)c3ccccn3)c2c1 | 260 | 310 | 
CCCCc1ccc2[nH]c(-c3ccc(OC)cc3)c(/C=N/NC(=O)c3ccc(F)cc3)c2c1 | 19 | 84 | Activity (U-87 MG [4]): inactive; Activity (U373 MG [5]): Active; Activity (U373 MG [6]): Active; Activity (HL-60 [7]): Active; IC50 (HL-60 [8]): 91 nM; IC90 (HL-60 [8]): 164 nM
CCCCc1ccc2[nH]c(-c3ccc(OC)cc3)c(/C=N/NC(=O)c3ccc([N+](=O)[O-])cc3)c2c1 | 115 | 312 | 
C=C(C)[C@H]1Cc2c(ccc3c2O[C@@H]2COc4cc(OC)c(OC)cc4[C@@H]2C3=O)O1 |  |  | Activity (U373 MG [9]): Active
CCCCc1ccc2[nH]c(-c3ccc(OC)cc3)c(/C=N/NC(=O)c3cccc(OC)c3)c2c1 | 55 |  | 
CCCCc1ccc2[nH]c(-c3ccc(OC)cc3)c(/C=N/NC(=O)c3ccncc3)c2c1 | 29 | 69 | 
CCCCc1ccc2[nH]c(-c3ccc(OC)cc3)c(/C=N/NC(=O)c3ccccn3)c2c1 | 34 | 160 | IC50 (HL-60 [8]): 213 nM; IC90 (HL-60 [8]): 333 nM
CCCCc1ccc2[nH]c(-c3ccc(OC)cc3)c(/C=N/NC(=O)c3cccnc3)c2c1 | 35 | 75 | Activity (HL-60 [10]): Active; Activity (U373 MG [11]): Active; Activity (U373 MG [6]): Active; IC50 (HL-60 [8]): 50 nM; IC90 (HL-60 [8]): 115 nM
CCCCc1ccc2[nH]c(-c3ccc(C(F)(F)F)cc3)c(/C=N/NC(=O)c3cccnc3)c2c1 | 97 | 260 | 
CCCCc1ccc2[nH]c(-c3ccc(C(F)(F)F)cc3)c(/C=N/NC(=O)c3ccc(Cl)cc3)c2c1 | 329 | 1060 | 
CCCCc1ccc2[nH]c(-c3ccc(C(F)(F)F)cc3)c(/C=N/NC(=O)c3ccccc3)c2c1 | 300 | 460 | 
COc1ccc(-c2[nH]c3ccc(C)cc3c2/C=N/NC(=O)c2ccncc2)cc1 | 290 | 200 | 
CCCCc1ccc2[nH]c(-c3ccc(OC)cc3)c(/C=N/O)c2c1 | 40 | 212 | 
COc1cc([C@@H]2c3cc4c(cc3[C@@H](O[C@@H]3O[C@@H]5CO[C@@H](C)O[C@H]5[C@H](O)[C@H]3O)[C@H]3COC(=O)[C@H]23)OCO4)cc(OC)c1O [ETOPOSIDE] |  |  | Activity (HL-60 [12]): 3.37; IC50 (HL-60 [8]): 315 nM
CCCCc1ccc2[nH]c(-c3ccc(OC)cc3)c(/C=N/NC(=O)c3cccc(O)c3)c2c1 | 30 |  | 
CC[C@]1(O)C[C@H]2CN(CCc3c([nH]c4ccccc34)[C@@](C(=O)OC)(c3cc4c(cc3OC)N(C=O)[C@H]3[C@@](O)(C(=O)OC)[C@H](OC(C)=O)[C@]5(CC)C=CCN6CC[C@]43[C@@H]65)C2)C1 [VINCRISTINE] | 6 | 2 | Activity (U-87 MG [13]): Active
CCCCc1ccc2[nH]c(-c3ccc(OC)cc3)c(/C=N/NC(=O)c3ccc(Cl)cc3)c2c1 | 90 | 220 | 
CCCCc1ccc2[nH]c(-c3ccc(OC)cc3)c(/C=N/NC(=O)c3ccccc3OC)c2c1 | 21 | 71 | Activity (HL-60 [7]): Active; IC50 (HL-60 [8]): 74 nM; IC90 (HL-60 [8]): 142 nM
COc1cc2c(c(OC)c1OC)-c1ccc(OC)c(=O)cc1[C@@H](NC(C)=O)CC2 |  |  | Activity [14]: Active
CCCCc1ccc2[nH]c(-c3ccc(C(F)(F)F)cc3)c(/C=N/NC(=O)c3ccc(OC)cc3)c2c1 | 284 | 618 | 
CCCCc1ccc2[nH]c(-c3ccc(CC)cc3)c(/C=N/NC(=O)c3cccnc3)c2c1 | 53 | 100 | 
CCCCc1ccc2[nH]c(-c3ccc(C(F)(F)F)cc3)c(/C=N/NC(=O)c3ccc([N+](=O)[O-])cc3)c2c1 | 2040 | 6340 | 
CC(=O)O[C@H]1C(=O)[C@@]2(C)[C@H]([C@H](OC(=O)c3ccccc3)[C@]3(O)C[C@H](OC(=O)[C@H](O)[C@@H](NC(=O)c4ccccc4)c4ccccc4)C(C)=C1C3(C)C)[C@]1(OC(C)=O)CO[C@@H]1C[C@@H]2O |  |  | Activity [15]: Active
CCCCc1ccc2[nH]c(-c3ccc(C(F)(F)F)cc3)c(/C=N/NC(=O)c3ccncc3)c2c1 | 94 | 100 | Activity (HL-60 [16]): Active; Activity (HL-60 [17]): Active
CCCCc1ccc2[nH]c(-c3ccc(OC)cc3)c(/C=N/NC(=O)c3ccc(OC)cc3)c2c1 | 61 | 226 | 
